Measurements taken from publication PMC3458512 (Organic & biomolecular chemistry, 2012).

Tested on: T. cruzi amastigotes
Test: T. cruzi amastigotes assay
Type: cell-based, Trypanosoma cruzi
Details: Trypanosoma cruzi, Vero, 72 h, read-out: IC50 T. cruzi amastigotes
Procedure, shortened: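 Vero cells gamma-irradiated (2,000 Rads), seeded at 3.4 × 10^4/well in RPMI + 10% FBS, overnight at 35 °C, 7% CO2. Infected 5 h with 3.4 × 10^5 tdTomato-expressing CL-strain trypomastigotes/well, washed, then serial test compound dilutions in quadruplicate. Controls were uninfected, drug-only and untreated-infected wells, plus benznidazole reference at 3.5 and 1.5 μM. Fluorescence read day 3 post-infection; IC50 by non-linear regression.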

| SMILES | IC50 [nM] |
| --- | --- |
| O=C(Cn1ccnc1[N+](=O)[O-])NCc1ccccc1 [benznidazole, reference compound] | 2770 ± 488 |

Same assay, conditions: at 10 μM

| SMILES | growth inhibition of T. cruzi intracellular amastigotes [% at 10 μM] |
| --- | --- |
| CCCCCCCCC(F)(P(=O)(O)O)P(=O)(O)O [Compound 43, 1-(Fluoro-n-nonylidene)-1,1-bisphosphonic acid] | 13 |

Biological target: T. gondii farnesyl pyrophosphate synthase (TgFPPS) (Toxoplasma gondii, UniProt Q197X6)
Test: not given
Type: biochemical
Details: read-out: IC50 TgFPPS

| SMILES | IC50 [nM] |
| --- | --- |
| CCCCC(F)(P(=O)(O)O)P(=O)(O)O [Compound 39, 1-(Fluoro-n-pentylidene)-1,1-bisphosphonic] | 3420 ± 1670 |
| CCCCCCCCC(F)(P(=O)(O)O)P(=O)(O)O [Compound 43, 1-(Fluoro-n-nonylidene)-1,1-bisphosphonic acid] | 35 ± 19 |
| CCCCCCC(F)(P(=O)(O)O)P(=O)(O)O [Compound 41, 1-(Fluoro-n-heptylidene)-1,1-bisphosphonic acid] | 241 ± 120 |
| CCCCCCCC(F)(P(=O)(O)O)P(=O)(O)O [Compound 42, 1-(Fluoro-n-octylidene)-1,1-bisphosphonic acid] | 616 ± 259 |
| CCC(F)(P(=O)(O)O)P(=O)(O)O [Compound 37, 1-(Fluoro-n-propylidene)-1,1-bisphosphophonic acid] | > 10000 |
| O=P(O)(O)C(F)P(=O)(O)O [Compound 35, 1-(Fluoromethylene)-1,1-bisphosphonic acid] | > 10000 |
| CC(F)(P(=O)(O)O)P(=O)(O)O [Compound 36, 1-(Fluoroethylidene)-1,1-bisphosphonic acid] | > 10000 |
| CCCCCC(F)(P(=O)(O)O)P(=O)(O)O [Compound 40, 1-(Fluoro-n-hexylidene)-1,1-bisphosphonic acid] | 160 ± 78 |
| CCCC(F)(P(=O)(O)O)P(=O)(O)O [Compound 38, 1-(Fluoro-n-butylidene)-1,1-bisphosphonic acid] | > 10000 |
| CCCCCCCCCC(F)(P(=O)(O)O)P(=O)(O)O [Compound 44, 1-(Fluoro-n-decylidene)-1,1-bisphosphonic acid] | 60 ± 6 |

Biological target: T. cruzi farnesyl pyrophosphate synthase (TcFPPS) (Trypanosoma cruzi, UniProt Q8WS26)
Test: TcFPPS enzymatic activity inhibition assay
Type: biochemical
Details: read-out: IC50 TcFPPS; recombinant enzyme

| SMILES | IC50 [nM] |
| --- | --- |
| CCCCC(F)(P(=O)(O)O)P(=O)(O)O [Compound 39, 1-(Fluoro-n-pentylidene)-1,1-bisphosphonic] | > 1000 |
| CCCCCCCCC(F)(P(=O)(O)O)P(=O)(O)O [Compound 43, 1-(Fluoro-n-nonylidene)-1,1-bisphosphonic acid] | > 1000 |
| CCCCCCC(F)(P(=O)(O)O)P(=O)(O)O [Compound 41, 1-(Fluoro-n-heptylidene)-1,1-bisphosphonic acid] | > 1000 |
| CCCCCCCC(F)(P(=O)(O)O)P(=O)(O)O [Compound 42, 1-(Fluoro-n-octylidene)-1,1-bisphosphonic acid] | > 1000 |
| CCC(F)(P(=O)(O)O)P(=O)(O)O [Compound 37, 1-(Fluoro-n-propylidene)-1,1-bisphosphophonic acid] | > 1000 |
| O=P(O)(O)C(F)P(=O)(O)O [Compound 35, 1-(Fluoromethylene)-1,1-bisphosphonic acid] | > 1000 |
| CC(F)(P(=O)(O)O)P(=O)(O)O [Compound 36, 1-(Fluoroethylidene)-1,1-bisphosphonic acid] | > 1000 |
| CCCCCC(F)(P(=O)(O)O)P(=O)(O)O [Compound 40, 1-(Fluoro-n-hexylidene)-1,1-bisphosphonic acid] | > 1000 |
| CCCC(F)(P(=O)(O)O)P(=O)(O)O [Compound 38, 1-(Fluoro-n-butylidene)-1,1-bisphosphonic acid] | > 1000 |
| CCCCCCCCCC(F)(P(=O)(O)O)P(=O)(O)O [Compound 44, 1-(Fluoro-n-decylidene)-1,1-bisphosphonic acid] | > 1000 |

Tested on: T. gondii tachyzoites
Test: T. gondii tachyzoites growth assay
Type: cell-based, Toxoplasma gondii
Details: read-out: IC50 T. gondii tachyzoites; growth inhibition of tachyzoites

| SMILES | IC50 [nM] |
| --- | --- |
| CCCCC(F)(P(=O)(O)O)P(=O)(O)O [Compound 39, 1-(Fluoro-n-pentylidene)-1,1-bisphosphonic] | > 10000 |
| CCCCCCCCC(F)(P(=O)(O)O)P(=O)(O)O [Compound 43, 1-(Fluoro-n-nonylidene)-1,1-bisphosphonic acid] | 2670 |
| CCCCCCC(F)(P(=O)(O)O)P(=O)(O)O [Compound 41, 1-(Fluoro-n-heptylidene)-1,1-bisphosphonic acid] | > 10000 |
| CCCCCCCC(F)(P(=O)(O)O)P(=O)(O)O [Compound 42, 1-(Fluoro-n-octylidene)-1,1-bisphosphonic acid] | > 10000 |
| CCC(F)(P(=O)(O)O)P(=O)(O)O [Compound 37, 1-(Fluoro-n-propylidene)-1,1-bisphosphophonic acid] | > 10000 |
| O=P(O)(O)C(F)P(=O)(O)O [Compound 35, 1-(Fluoromethylene)-1,1-bisphosphonic acid] | > 10000 |
| CC(F)(P(=O)(O)O)P(=O)(O)O [Compound 36, 1-(Fluoroethylidene)-1,1-bisphosphonic acid] | > 10000 |
| CCCCCC(F)(P(=O)(O)O)P(=O)(O)O [Compound 40, 1-(Fluoro-n-hexylidene)-1,1-bisphosphonic acid] | > 10000 |
| CCCC(F)(P(=O)(O)O)P(=O)(O)O [Compound 38, 1-(Fluoro-n-butylidene)-1,1-bisphosphonic acid] | > 10000 |
| CCCCCCCCCC(F)(P(=O)(O)O)P(=O)(O)O [Compound 44, 1-(Fluoro-n-decylidene)-1,1-bisphosphonic acid] | > 10000 |

Tested on: T. cruzi
Test: not given
Details: in vivo; cited from earlier work

| SMILES | survival of T. cruzi-infected mice |
| --- | --- |
| O=P(O)(O)C(O)(Cc1cccnc1)P(=O)(O)O [Risedronate, risedronate] | significantly increase survival |
